Common to all, as to format: functional
The subject of one experiment is Pseudomonas aeruginosa. The experiment is described as follows: Antibacterial activity against Pseudomonas aeruginosa strain 27853. The method in brief:
(§1)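 Broth microdilution MIC run to NCCLS standards: serial 2-fold dilutions in cation-adjusted Mueller–Hinton broth, inoculum ~5 × 10^5 CFU/mL, incubated 35 °C for 18–24 h. Trays were read by eye, and the MIC was taken as the lowest concentration giving complete growth inhibition (no visible turbidity).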

Experiment [1] deals with Staphylococcus aureus. Nature of the experiment: Antibacterial activity against Staphylococcus aureus strain St au 29213. A digest of the protocol:
as §1

The subject of another experiment is Escherichia coli. Nature of the experiment: Antibacterial activity against Escherichia coli strain 25922. The method in brief: as §1
A further experiment deals with Enterococcus faecalis. Nature of the experiment: Antibacterial activity against Enterococcus faecalis strain 29212. The method in brief: as §1
Experiment [2] has as its system Staphylococcus aureus. The experiment is described as follows: Antibacterial activity against Staphylococcus aureus strain St au 33591 MRSA. The method in brief:
as §1

Converted amounts (≈) assume the structure as drawn.

The MIC is the lowest concentration that inhibits growth of the organism. As for `NC1CCN(c2cc3c(cc2F)c(=O)c(C(=O)O)cn3-c2ccc(O)cc2)C1` (stereo not given), the minimal inhibitory concentration (MIC) against Pseudomonas aeruginosa worked out at 1.56 µg/mL (≈ 4.07 µM); with Staphylococcus aureus [1] it was 0.4 µg/mL (≈ 1.04 µM); with Escherichia coli it was 0.4 µg/mL (≈ 1.04 µM); with Enterococcus faecalis it was 3.13 µg/mL (≈ 8.16 µM); in the experiment with Staphylococcus aureus [2], 0.4 µg/mL (≈ 1.04 µM).
For `COc1c(N2C[C@@H](C)[C@@H](C)C2)c(F)cc2c(=O)c(C(=O)O)cn(-c3ccc(O)cc3)c12`, the MIC was 3.13 µg/mL (≈ 7.34 µM) with Pseudomonas aeruginosa; 0.78 µg/mL (≈ 1.83 µM) against Staphylococcus aureus [1]; 0.78 µg/mL (≈ 1.83 µM) in the experiment with Escherichia coli; 6.25 µg/mL (≈ 14.7 µM) in the experiment on Enterococcus faecalis; 0.78 µg/mL (≈ 1.83 µM) with Staphylococcus aureus [2].
Consider `C[C@H]1CN(c2nc3c(cc2F)c(=O)c(C(=O)O)cn3-c2ccc(O)cc2)C[C@H]1N`, for which the minimal inhibitory concentration (MIC) against Pseudomonas aeruginosa is 0.78 µg/mL (≈ 1.96 µM); in the experiment with Staphylococcus aureus [1] it was 0.4 µg/mL (≈ 1 µM); against Escherichia coli, 0.4 µg/mL (≈ 1 µM); against Enterococcus faecalis, 1.56 µg/mL (≈ 3.92 µM); against Staphylococcus aureus [2], 0.4 µg/mL (≈ 1 µM).
Take `N[C@H]1CN(c2nc3c(cc2F)c(=O)c(C(=O)O)cn3-c2ccc(O)cc2)CC12CC2`: the MIC in the experiment with Pseudomonas aeruginosa worked out at 0.78 µg/mL (≈ 1.9 µM); against Staphylococcus aureus [1], 0.2 µg/mL (≈ 0.487 µM); with Escherichia coli it was 0.2 µg/mL (≈ 0.487 µM); against Enterococcus faecalis, 0.78 µg/mL (≈ 1.9 µM); with Staphylococcus aureus [2], 0.4 µg/mL (≈ 0.975 µM).
Regarding `N[C@@H]1CCC[C@@H]2CN(c3cc4c(cc3F)c(=O)c(C(=O)O)cn4-c3ccc(O)cc3)C[C@@H]21`, the MIC in the experiment with Pseudomonas aeruginosa was 12.5 µg/mL (≈ 28.6 µM); against Staphylococcus aureus [1] it was 0.2 µg/mL (≈ 0.457 µM); in the experiment with Escherichia coli, 3.13 µg/mL (≈ 7.15 µM); against Enterococcus faecalis it was 1.56 µg/mL (≈ 3.57 µM); against Staphylococcus aureus [2], 0.2 µg/mL (≈ 0.457 µM).
In the case of `C[C@@H]1C[C@H](N)CN1c1cc2c(cc1F)c(=O)c(C(=O)O)cn2-c1ccc(O)cc1`, the MIC was 50 µg/mL (≈ 126 µM) in the experiment on Pseudomonas aeruginosa; 0.78 µg/mL (≈ 1.96 µM) against Staphylococcus aureus [1]; 3.13 µg/mL (≈ 7.88 µM) against Escherichia coli; 12.5 µg/mL (≈ 31.5 µM) against Enterococcus faecalis; 0.78 µg/mL (≈ 1.96 µM) against Staphylococcus aureus [2].
In the case of `COc1c(N2CC3CC2CN3)c(F)cc2c(=O)c(C(=O)O)cn(-c3ccc(O)cc3)c12` (stereo not given), the MIC was 12.5 µg/mL (≈ 29.4 µM) with Pseudomonas aeruginosa; 6.25 µg/mL (≈ 14.7 µM) with Staphylococcus aureus [1]; 6.25 µg/mL (≈ 14.7 µM) in the experiment on Escherichia coli; more than 50 µg/mL against Enterococcus faecalis; 3.13 µg/mL (≈ 7.36 µM) against Staphylococcus aureus [2].
As to `C[C@@H]1CN(c2nc3c(cc2F)c(=O)c(C(=O)O)cn3-c2ccc(O)cc2)C[C@H](C)N1`, the minimal inhibitory concentration (MIC) against Pseudomonas aeruginosa is 6.25 µg/mL (≈ 15.2 µM); against Staphylococcus aureus [1], 3.13 µg/mL (≈ 7.59 µM); with Escherichia coli it was 0.4 µg/mL (≈ 0.97 µM); against Enterococcus faecalis, 12.5 µg/mL (≈ 30.3 µM); in the experiment on Staphylococcus aureus [2] it was 6.25 µg/mL (≈ 15.2 µM).
As for `N[C@@H]1CN(c2nc3c(cc2F)c(=O)c(C(=O)O)cn3-c2ccc(O)cc2)CC12CC2`, the MIC against Pseudomonas aeruginosa amounted to 3.13 µg/mL (≈ 7.63 µM); in the experiment on Staphylococcus aureus [1], 1.56 µg/mL (≈ 3.8 µM); in the experiment with Escherichia coli, 1.56 µg/mL (≈ 3.8 µM); against Enterococcus faecalis, 25 µg/mL (≈ 60.9 µM); against Staphylococcus aureus [2], 1.56 µg/mL (≈ 3.8 µM).
With `COc1c(N2CCNCC2)c(F)cc2c(=O)c(C(=O)O)cn(-c3ccc(O)cc3)c12`, the minimal inhibitory concentration (MIC) amounted to 6.25 µg/mL (≈ 15.1 µM) against Pseudomonas aeruginosa; 0.2 µg/mL (≈ 0.484 µM) in the experiment with Staphylococcus aureus [1]; 0.78 µg/mL (≈ 1.89 µM) against Escherichia coli; 25 µg/mL (≈ 60.5 µM) in the experiment with Enterococcus faecalis; 0.4 µg/mL (≈ 0.968 µM) in the experiment with Staphylococcus aureus [2].
In the same order, the values of `NCC1CCN(c2nc3c(cc2F)c(=O)c(C(=O)O)cn3-c2ccc(O)cc2)C1` (stereo not given) are 6.25 µg/mL (≈ 15.7 µM), 0.4 µg/mL (≈ 1 µM), 3.13 µg/mL (≈ 7.86 µM), 3.13 µg/mL (≈ 7.86 µM) and 1.56 µg/mL (≈ 3.92 µM).
As for `O=C(O)c1cn(-c2ccc(O)cc2)c2cc(N3CC4CCCNC4C3)c(F)cc2c1=O` (stereo not given), the minimum inhibitory concentration (MIC) against Pseudomonas aeruginosa turned out to be 6.25 µg/mL (≈ 14.8 µM); with Staphylococcus aureus [1] it was 0.4 µg/mL (≈ 0.945 µM); against Escherichia coli, 1.56 µg/mL (≈ 3.68 µM); against Enterococcus faecalis, 3.13 µg/mL (≈ 7.39 µM); against Staphylococcus aureus [2] it was 0.4 µg/mL (≈ 0.945 µM).
Regarding `COc1c(N2CC3CCCN(C)C3C2)c(F)cc2c(=O)c(C(=O)O)cn(-c3ccc(O)cc3)c12` (stereo not given), the MIC with Pseudomonas aeruginosa worked out at 6.25 µg/mL (≈ 13.4 µM); against Staphylococcus aureus [1], 0.78 µg/mL (≈ 1.67 µM); against Escherichia coli, 0.4 µg/mL (≈ 0.856 µM); in the experiment on Enterococcus faecalis, 12.5 µg/mL (≈ 26.7 µM); against Staphylococcus aureus [2], 1.56 µg/mL (≈ 3.34 µM).
For `COc1c(N2C[C@@H](C)[C@H](C)C2)c(F)cc2c(=O)c(C(=O)O)cn(-c3ccc(O)cc3)c12` the same measures were 6.25 µg/mL (≈ 14.7 µM), 0.78 µg/mL (≈ 1.83 µM), 0.78 µg/mL (≈ 1.83 µM), 12.5 µg/mL (≈ 29.3 µM) and 0.78 µg/mL (≈ 1.83 µM).
As for `COc1c(N2CC3CCCNC3C2)c(F)cc2c(=O)c(C(=O)O)cn(-c3ccc(O)cc3)c12` (stereo not given), the MIC worked out at 6.25 µg/mL (≈ 13.8 µM) with Pseudomonas aeruginosa; 0.78 µg/mL (≈ 1.72 µM) in the experiment on Staphylococcus aureus [1]; 1.56 µg/mL (≈ 3.44 µM) against Escherichia coli; 12.5 µg/mL (≈ 27.6 µM) in the experiment on Enterococcus faecalis; 0.78 µg/mL (≈ 1.72 µM) in the experiment on Staphylococcus aureus [2].
Take `COc1c(N2CCC(CN)C2)c(F)cc2c(=O)c(C(=O)O)cn(-c3ccc(O)cc3)c12` (stereo not given): the minimal inhibitory concentration (MIC) was 50 µg/mL (≈ 117 µM) in the experiment on Pseudomonas aeruginosa; 3.13 µg/mL (≈ 7.32 µM) with Staphylococcus aureus [1]; 6.25 µg/mL (≈ 14.6 µM) in the experiment on Escherichia coli; 25 µg/mL (≈ 58.5 µM) against Enterococcus faecalis; 3.13 µg/mL (≈ 7.32 µM) against Staphylococcus aureus [2].
`N[C@@H]1CN(c2cc3c(cc2F)c(=O)c(C(=O)O)cn3-c2ccc(O)cc2)CC12CC2`: the MIC was found to be 1.56 µg/mL (≈ 3.81 µM) against Pseudomonas aeruginosa; 0.2 µg/mL (≈ 0.488 µM) against Staphylococcus aureus [1]; 0.2 µg/mL (≈ 0.488 µM) in the experiment on Escherichia coli; 0.78 µg/mL (≈ 1.91 µM) with Enterococcus faecalis; 0.1 µg/mL (≈ 0.244 µM) against Staphylococcus aureus [2].

The values are drawn from ChEMBL document CHEMBL1138748, “A prodrug approach toward the development of water soluble fluoroquinolones and structure--activity relationships of quinoline-3-carboxylic acids” (2004).
